From ChEMBL document CHEMBL3085650, “Extending the record of bis-γ-pyrone polypropionates from marine pulmonate mollusks” (J Nat Prod, 2013)

Columns and labels:
A549 = test: Growth inhibition of human A549 cells after 72 hrs by MTT assay; format: functional, cell-based; details: A549, 72 h
How it was run: (§1)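 Human cancer cell lines (from ATCC, ECACC or DSMZ) cultured 72 h with compound; viable cells measured by MTT colorimetric assay, where mitochondrial succinate dehydrogenase reduces yellow MTT to blue formazan, read by spectrophotometry. Optical density of treated versus control cells gives growth inhibition, expressed as IC50 (μM). Camptothecin and etoposide served as reference compounds.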

MCF7 = test: Growth inhibition of human MCF7 cells after 72 hrs by MTT assay; format: functional, cell-based; details: MCF7, 72 h; how it was run: as §1
PC-3 = test: Growth inhibition of human PC3 cells after 72 hrs by MTT assay; format: functional, cell-based; details: PC-3, 72 h; how it was run: as §1
[1] = Growth inhibition of human Hs683 cells after 72 hrs by MTT assay; format: functional, cell-based; details: Hs 683, 72 h; how it was run: as §1
[2] = Growth inhibition of human U373 cells after 72 hrs by MTT assay; format: functional, cell-based, U-373MG ATCC; details: U373 MG; how it was run: as §1
SK-MEL-28 = test: Growth inhibition of human SK-MEL-28 cells after 72 hrs by MTT assay; format: functional, cell-based; details: SK-MEL-28, 72 h; how it was run: as §1

Compound	IC50 (A549) [µM]	IC50 (MCF7) [µM]	IC50 (PC-3) [µM]	IC50 [1] [µM]	IC50 [2] [µM]	IC50 (SK-MEL-28) [µM]
CCc1oc([C@H](C)/C=C(\C)[C@H](O)[C@H](C)[C@@H](OC(=O)CC(C)C)[C@@H](C)c2oc([C@@H](C)[C@@H](O)CC)c(C)c(=O)c2C)c(C)c(=O)c1C	> 100	> 100	> 100	> 100	> 100	> 100
CCc1oc([C@H](C)/C=C(\C)[C@H](OC(C)=O)[C@H](C)[C@@H](OC(=O)CC(C)C)[C@@H](C)c2oc([C@@H](C)[C@@H](O)CC)c(C)c(=O)c2C)c(C)c(=O)c1C	15	15	3	30	21	25
CCC(=O)[C@H](C)c1oc([C@H](C)[C@@H]2O[C@](O)([C@@H](C)c3oc(CC)c(C)c(=O)c3C)[C@@H](C)[C@@H](OC(=O)CC(C)C)[C@@H]2C)c(C)c(=O)c1C	26	21	16	23	25	23
CCC(=O)O[C@@H](/C(C)=C/[C@@H](C)c1oc(CC)c(C)c(=O)c1C)[C@H](C)[C@@H](OC(=O)CC(C)C)[C@@H](C)c1oc([C@@H](C)[C@H](CC)OC(C)=O)c(C)c(=O)c1C	3	4	2	3	9	7
CC[C@@]1(O)C(=O)OCc2c1cc1n(c2=O)Cc2cc3ccccc3nc2-1 [CAMPTOTHECIN]	< 0.01	< 0.01	0.01	< 0.01	0.015	< 0.01
CCC(=O)[C@H](C)c1oc([C@H](C)[C@@H]2O[C@](O)([C@@H](C)c3oc(CC)c(C)c(=O)c3C)[C@@H](C)[C@@H](O)[C@@H]2C)c(C)c(=O)c1C	> 100	> 100	> 100	> 100	> 100	> 100
COc1cc([C@@H]2c3cc4c(cc3[C@@H](O[C@@H]3O[C@@H]5CO[C@@H](C)O[C@H]5[C@H](O)[C@H]3O)[C@H]3COC(=O)[C@H]23)OCO4)cc(OC)c1O [ETOPOSIDE]	2	4	> 100	2	25	3
CCC(=O)[C@@H](C)c1oc([C@H](C)[C@@H]2O[C@](O)([C@@H](C)c3oc(CC)c(C)c(=O)c3C)[C@@H](C)[C@@H](O)[C@@H]2C)c(C)c(=O)c1C	> 100	87	82	> 100	> 100	> 100
CCc1oc([C@H](C)/C=C(\C)[C@H](OC(C)=O)[C@H](C)[C@@H](OC(=O)CC(C)C)[C@@H](C)c2oc([C@@H](C)[C@H](CC)OC(C)=O)c(C)c(=O)c2C)c(C)c(=O)c1C	28	25	7	24	32	33
CCC(=O)O[C@@H](/C(C)=C/[C@@H](C)c1oc(CC)c(C)c(=O)c1C)[C@H](C)[C@@H](OC(=O)CC(C)C)[C@@H](C)c1oc([C@@H](C)[C@@H](O)CC)c(C)c(=O)c1C	12	12	3	13	21	25
